The source made the active and inactive calls. No cut-off for these calls is given here.
What was measured:
P2Y purinoceptor 6 [1] = biological target: T1, P2Y purinoceptor 6 (Homo sapiens, UniProt Q15077); assay: Agonist activity at human recombinant P2Y6 receptor expressed in human 1321N1 cells assessed as increase in intracellular calcium level by fluo-4 dye-based spectrofluorometric analysis; assay type: functional, cell-based
Summary of the method: (§1)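 1321N1 cells stably expressing recombinant hP2Y6-R were trypsin/EDTA-detached, loaded with 1 µM Fluo-4/AM in HBSS (Ca2+/Mg2+) for 25 min at 37 °C, then held 25 min at 37 °C for de-esterification. Stirred cuvette suspension read at ex 488/em 520 nm after compound addition, with UDP as control. Fmax/Fmin set with 0.1% Triton X-100 then 50 mM EDTA; [Ca2+] = Kd(F−Fmin)/(Fmax−F).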

P2Y purinoceptor 6 [2] = biological target: T1, P2Y purinoceptor 6; assay: Agonist activity at human recombinant P2Y6 receptor expressed in human 1321N1 cells assessed as increase in intracellular calcium level at >100 uM by fluo-4 dye-based spectrofluorometric analysis; assay type: functional, cell-based; summary of the method: as §1
P2Y purinoceptor 6 [3] = biological target: T1, P2Y purinoceptor 6; assay: Antagonist activity at human recombinant P2Y6 receptor expressed in human 1321N1 cells assessed as inhibition of UDP-induced increase in intracellular calcium level at 30 uM incubated for 2 mins prior to UDP induction by fluo-4 dye-based spectrofluorometric analysis; assay type: functional, cell-based
Summary of the method: (§2)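 hP2Y6-R-expressing 1321N1 cells, Fluo-4/AM-loaded (1 µM, 25 min, 37 °C, then 25 min de-esterification) in HBSS with Ca2+/Mg2+, stirred in a cuvette with fluorescence at 488/520 nm. Analogue given 2 min before 1 µM UDP stimulation. Calcium calculated from Triton X-100/EDTA calibration. Two experiments in duplicate, mean ± SEM; one-way ANOVA against vehicle control.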

P2Y purinoceptor 6 [4] = biological target: T1, P2Y purinoceptor 6; assay: Antagonist activity at human recombinant P2Y6 receptor expressed in human 1321N1 cells assessed as inhibition of UDP-induced increase in intracellular calcium level at 100 uM incubated for 2 mins prior to UDP induction by fluo-4 dye-based spectrofluorometric analysis; assay type: functional, cell-based; summary of the method: as §2
[5] = biological target: T2, NPP1 (ectonucleotide pyrophosphatase/phosphodiesterase family member 1) (Homo sapiens, UniProt P22413); assay: Drug metabolism assessed as human NPP1-mediated compound hydrolysis at 100 uM after 2 hrs by HPLC analysis relative to UDP-treated control; assay type: ADME; details: human NPP1 enzyme, read-out: Drug metabolism
T2 sequence (P22413 whole entry): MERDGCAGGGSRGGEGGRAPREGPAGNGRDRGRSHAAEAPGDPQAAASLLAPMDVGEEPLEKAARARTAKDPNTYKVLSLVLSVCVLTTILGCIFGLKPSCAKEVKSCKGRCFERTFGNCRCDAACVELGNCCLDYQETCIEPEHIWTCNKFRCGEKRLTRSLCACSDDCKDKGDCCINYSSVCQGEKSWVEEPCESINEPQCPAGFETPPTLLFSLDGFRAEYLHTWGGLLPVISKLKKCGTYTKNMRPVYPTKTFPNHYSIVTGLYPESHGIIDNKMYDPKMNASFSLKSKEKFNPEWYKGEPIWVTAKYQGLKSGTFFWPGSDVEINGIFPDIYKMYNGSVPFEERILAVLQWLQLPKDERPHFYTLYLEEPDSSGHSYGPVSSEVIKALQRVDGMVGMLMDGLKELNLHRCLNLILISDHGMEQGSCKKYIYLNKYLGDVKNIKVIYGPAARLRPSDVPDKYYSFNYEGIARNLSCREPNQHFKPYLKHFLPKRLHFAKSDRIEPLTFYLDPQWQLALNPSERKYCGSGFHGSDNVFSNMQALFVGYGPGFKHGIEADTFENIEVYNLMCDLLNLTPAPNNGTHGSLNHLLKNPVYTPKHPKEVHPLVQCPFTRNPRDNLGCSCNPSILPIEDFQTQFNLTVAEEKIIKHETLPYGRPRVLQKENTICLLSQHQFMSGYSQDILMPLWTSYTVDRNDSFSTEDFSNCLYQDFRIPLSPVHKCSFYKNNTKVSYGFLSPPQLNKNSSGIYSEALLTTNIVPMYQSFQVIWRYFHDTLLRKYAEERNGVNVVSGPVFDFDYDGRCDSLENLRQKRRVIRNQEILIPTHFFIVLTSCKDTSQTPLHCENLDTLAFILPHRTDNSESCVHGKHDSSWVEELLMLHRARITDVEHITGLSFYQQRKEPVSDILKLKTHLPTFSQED
Summary of the method: (§3)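 Compound at 100 µM incubated at 37 °C with hNPP1 for 2 h or hNPP3 for 3 h, in buffer of 1 mM CaCl2, 200 mM NaCl, 10 mM KCl and 100 mM Tris, pH 8.5. Quenched with perchloric acid, neutralized to pH 7 with KOH, then C18 HPLC with isocratic TEAA (pH 7)/CH3CN. Degradation taken from the nucleoside monophosphate peak area minus control, relative to 100% UDP hydrolysis.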

[6] = biological target: T3, NPP3 (ectonucleotide pyrophosphatase/phosphodiesterase family member 3) (Homo sapiens, UniProt O14638); assay: Drug metabolism assessed as human NPP3-mediated compound hydrolysis at 100 uM after 3 hrs by HPLC analysis relative to UDP-treated control; assay type: ADME; details: human NPP3 enzyme, read-out: Drug metabolism; summary of the method: as §3
T3 sequence (O14638 whole entry): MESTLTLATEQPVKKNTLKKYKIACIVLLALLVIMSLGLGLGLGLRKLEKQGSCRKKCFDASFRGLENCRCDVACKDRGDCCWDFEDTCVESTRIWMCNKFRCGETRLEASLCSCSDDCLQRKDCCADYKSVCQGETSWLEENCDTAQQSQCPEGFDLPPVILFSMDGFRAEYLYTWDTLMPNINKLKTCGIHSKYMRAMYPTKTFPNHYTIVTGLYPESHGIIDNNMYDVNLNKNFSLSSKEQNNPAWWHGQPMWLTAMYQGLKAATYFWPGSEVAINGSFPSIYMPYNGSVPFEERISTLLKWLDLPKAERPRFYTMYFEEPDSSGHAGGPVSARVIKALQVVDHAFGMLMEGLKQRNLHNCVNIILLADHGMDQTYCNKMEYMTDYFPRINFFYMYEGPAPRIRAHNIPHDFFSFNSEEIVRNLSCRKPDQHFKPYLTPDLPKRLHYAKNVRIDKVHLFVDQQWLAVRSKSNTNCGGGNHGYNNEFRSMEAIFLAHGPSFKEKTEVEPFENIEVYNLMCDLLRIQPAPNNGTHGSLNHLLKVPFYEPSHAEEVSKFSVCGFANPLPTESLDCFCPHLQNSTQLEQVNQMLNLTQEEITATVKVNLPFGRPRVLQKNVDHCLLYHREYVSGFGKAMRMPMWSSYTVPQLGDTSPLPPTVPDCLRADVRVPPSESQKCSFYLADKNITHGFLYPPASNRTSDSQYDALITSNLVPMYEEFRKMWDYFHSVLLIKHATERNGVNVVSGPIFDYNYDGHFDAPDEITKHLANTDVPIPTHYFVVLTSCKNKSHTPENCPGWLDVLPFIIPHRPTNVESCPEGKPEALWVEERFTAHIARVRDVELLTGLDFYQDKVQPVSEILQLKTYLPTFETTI

[7] = biological target: T4, Ectonucleotide pyrophosphatase/phosphodiesterase family member 1 (Homo sapiens) (UniProt P22413); assay: Inhibition of human NPP1-mediated UDP hydrolysis at 100 uM after 2 hrs relative to UDP-treated control
T4 sequence (whole entry): T2 sequence (P22413 whole entry)
Summary of the method: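 21.44 µg hNPP1 extract pre-incubated 3 min at 37 °C in 1 mM CaCl2, 140 mM NaCl, 5 mM KCl and 50 mM Tris, pH 8.5. Reaction started with compound and UDP, each 100 µM final. Stopped after 2 h with ice-cold perchloric acid, neutralized with KOH, then HPLC. Compared with UDP-only reference samples. Mean ± S.D. of three experiments.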

P2Y purinoceptor 6 [8] = biological target: T1, P2Y purinoceptor 6; assay: Agonist activity at human recombinant P2Y6 receptor expressed in human 1321N1 cells assessed as induction of calcium release at 100 uM by fluo-4 dye-based spectrofluorometric analysis; assay type: functional, cell-based
Summary of the method: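 1321N1 astrocytoma cells stably expressing recombinant hP2Y6-R, trypsin/EDTA-detached, loaded with 1 µM Fluo-4/AM in HBSS (Ca2+/Mg2+) for 25 min at 37 °C, then de-esterified 25 min. Stirred suspension in a quartz cuvette, excitation 488 nm and emission 520 nm. Compound added, with UDP as control. Fmax from 0.1% Triton X-100 and Fmin from 50 mM EDTA; [Ca2+]i = Kd(F−Fmin)/(Fmax−F). Two experiments in duplicate.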

[9] = biological target: T5, Ectonucleotide pyrophosphatase/phosphodiesterase family member 3 (Homo sapiens) (UniProt O14638); assay: Inhibition of human NPP3-mediated UDP hydrolysis at 100 uM after 3 hrs relative to UDP-treated control
T5 sequence (whole entry): T3 sequence (O14638 whole entry)

P2Y purinoceptor 6 [10] = biological target: T1, P2Y purinoceptor 6; assay: Agonist activity at human recombinant P2Y6 receptor expressed in human 1321N1 cells assessed as increase in intracellular calcium level at =>100 uM by fluo-4 dye-based spectrofluorometric analysis; assay type: functional, cell-based; summary of the method: as §1
P2Y purinoceptor 6 [11] = biological target: T1, P2Y purinoceptor 6; assay: Antagonist activity at human recombinant P2Y6 receptor expressed in human 1321N1 cells assessed as inhibition of UDP-induced increase in intracellular calcium level incubated for 2 mins prior to UDP induction by fluo-4 dye-based spectrofluorometric analysis; assay type: functional, cell-based; summary of the method: as §2
[12] = biological target: P2Y purinoceptor 2 (Homo sapiens) (UniProt P41231); assay: Agonist activity at human recombinant P2Y2 receptor expressed in human 1321N1 cells assessed as increase in intracellular calcium level by fluo-4 dye-based spectrofluorometric analysis; assay type: functional, cell-based
[13] = biological target: P2Y purinoceptor 4 (Homo sapiens) (UniProt P51582); assay: Agonist activity at human recombinant P2Y4 receptor expressed in human 1321N1 cells assessed as increase in intracellular calcium level by fluo-4 dye-based spectrofluorometric analysis; assay type: functional, cell-based
P2Y purinoceptor 6 [14] = biological target: T1, P2Y purinoceptor 6; assay: Agonist activity at human recombinant P2Y6 receptor expressed in human 1321N1 cells assessed as increase in intracellular calcium level at 10 uM by fluo-4 dye-based spectrofluorometric analysis relative to UDP-treated control; assay type: functional, cell-based; summary of the method: as §1
P2Y purinoceptor 6 [15] = biological target: T1, P2Y purinoceptor 6; assay: Agonist activity at human recombinant P2Y6 receptor expressed in human 1321N1 cells assessed as increase in intracellular calcium level at 100 uM by fluo-4 dye-based spectrofluorometric analysis relative to UDP-treated control; assay type: functional, cell-based; summary of the method: as §1

T1 sequence (Q15077 whole entry): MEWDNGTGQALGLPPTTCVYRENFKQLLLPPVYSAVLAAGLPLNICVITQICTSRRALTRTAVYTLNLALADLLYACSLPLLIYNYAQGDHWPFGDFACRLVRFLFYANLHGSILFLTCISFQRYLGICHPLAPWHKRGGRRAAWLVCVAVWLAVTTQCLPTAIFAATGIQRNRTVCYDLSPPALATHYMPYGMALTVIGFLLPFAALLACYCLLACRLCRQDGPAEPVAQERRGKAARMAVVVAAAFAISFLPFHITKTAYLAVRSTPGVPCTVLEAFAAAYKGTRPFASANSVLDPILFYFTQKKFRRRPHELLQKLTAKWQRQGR
Chain of P2Y purinoceptor 4 (Homo sapiens) (P51582 whole entry): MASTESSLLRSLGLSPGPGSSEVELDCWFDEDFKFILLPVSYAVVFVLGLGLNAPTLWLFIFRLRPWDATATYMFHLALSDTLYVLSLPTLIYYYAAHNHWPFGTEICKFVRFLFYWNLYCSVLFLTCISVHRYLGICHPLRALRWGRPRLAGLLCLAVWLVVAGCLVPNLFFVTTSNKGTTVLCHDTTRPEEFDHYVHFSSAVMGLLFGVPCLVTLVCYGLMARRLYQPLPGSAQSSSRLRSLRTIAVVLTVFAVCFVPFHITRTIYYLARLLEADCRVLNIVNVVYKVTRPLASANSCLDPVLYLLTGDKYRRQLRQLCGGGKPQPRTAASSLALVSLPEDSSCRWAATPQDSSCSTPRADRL
Chain of P2Y purinoceptor 2 (Homo sapiens) (P41231 whole entry): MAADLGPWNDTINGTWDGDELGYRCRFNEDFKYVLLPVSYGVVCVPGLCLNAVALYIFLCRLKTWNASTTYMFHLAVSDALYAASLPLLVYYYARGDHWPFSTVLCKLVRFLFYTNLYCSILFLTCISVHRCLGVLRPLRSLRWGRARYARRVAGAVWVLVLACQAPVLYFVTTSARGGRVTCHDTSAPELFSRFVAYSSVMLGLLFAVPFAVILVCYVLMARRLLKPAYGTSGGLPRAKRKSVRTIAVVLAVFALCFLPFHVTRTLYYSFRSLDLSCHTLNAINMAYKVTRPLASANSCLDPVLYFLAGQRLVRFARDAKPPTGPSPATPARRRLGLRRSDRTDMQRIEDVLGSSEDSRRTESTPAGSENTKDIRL

Structure (SMILES)	Activity (P2Y purinoceptor 6 [1])	inhibition (P2Y purinoceptor 6 [3])	inhibition (P2Y purinoceptor 6 [4])	also measured
COc1cn([C@@H]2O[C@H](COP(=O)(O)C(F)(F)P(=O)(O)O)[C@@H](O)[C@H]2O)c(=O)[nH]c1=O	Active	inactive	40%	Activity (P2Y purinoceptor 6 [2]): Active
O=c1[nH]c(=O)n([C@H]2C[C@H](O)[C@@H](COP(=O)(O)C(F)(F)P(=O)(O)O)O2)cc1F	–	inactive	–	Activity (P2Y purinoceptor 6 [2]): inactive
O=c1ccn([C@@H]2O[C@H](COP(=O)(O)CS(=O)(=O)O)[C@@H](O)[C@H]2O)c(=O)[nH]1	–	–	inactive	metabolised at 2 h, 100 µM [5]: 9.5%; metabolised at 3 h, 100 µM [6]: 13.5%; inhibition [7]: 26.7%; Activity (P2Y purinoceptor 6 [8]): inactive; inhibition [9]: 12.2%
O=c1[nH]c(=O)n([C@@H]2O[C@H](COP(=O)(O)OS(=O)(=O)O)[C@@H](O)[C@H]2O)cc1F	–	–	–	metabolised at 2 h, 100 µM [5]: 18.9%; metabolised at 3 h, 100 µM [6]: 44.4%
O=c1[nH]c(=O)n([C@H]2C[C@H](OP(=O)(O)O)[C@@H](COP(=O)(O)O)O2)cc1F	–	inactive	–	Activity (P2Y purinoceptor 6 [2]): Active
O=c1[nH]c(=O)n([C@H]2C[C@H](O)[C@@H](COP(=O)(O)C(Cl)(Cl)P(=O)(O)O)O2)cc1F	–	inactive	–	Activity (P2Y purinoceptor 6 [2]): inactive
O=c1ccn([C@@H]2O[C@H](COP(=O)(O)OS(=O)(=O)O)[C@@H](O)[C@H]2O)c(=O)[nH]1	–	–	Active	Activity (P2Y purinoceptor 6 [10]): Active; IC50 (P2Y purinoceptor 6 [11]): 112 µM; Activity [12]: inactive; Activity [13]: inactive; metabolised at 2 h, 100 µM [5]: 27.9%; metabolised at 3 h, 100 µM [6]: 28.3%
COc1cn([C@@H]2O[C@H](COP(=O)(O)CP(=O)(O)O)[C@@H](O)[C@H]2O)c(=O)[nH]c1=O	–	–	–	Activity (P2Y purinoceptor 6 [14]): 27%
COc1cn([C@@H]2O[C@H](COP(=O)(O)C(Cl)(Cl)P(=O)(O)O)[C@@H](O)[C@H]2O)c(=O)[nH]c1=O	Active	inactive	Active	–
COc1cn([C@@H]2O[C@H](COP(=O)(O)CS(=O)(=O)O)[C@@H](O)[C@H]2O)c(=O)[nH]c1=O	–	–	inactive	metabolised at 2 h, 100 µM [5]: 21.6%; metabolised at 3 h, 100 µM [6]: 11%; inhibition [7]: 48.4%; Activity (P2Y purinoceptor 6 [8]): inactive; inhibition [9]: 10.5%
Cc1cn([C@@H]2O[C@H](COP(=O)(O)CP(=O)(O)O)[C@@H](O)[C@H]2O)c(=O)[nH]c1=O	–	–	–	Activity (P2Y purinoceptor 6 [15]): 60%
O=c1[nH]c(=O)n([C@H]2C[C@H](O)[C@@H](COP(=O)(O)CP(=O)(O)O)O2)cc1F	–	inactive	–	Activity (P2Y purinoceptor 6 [2]): Active

More lines, main results first:

Activity (P2Y purinoceptor 6 [1])	inhibition (P2Y purinoceptor 6 [3])	inhibition (P2Y purinoceptor 6 [4])	Structure (SMILES)	also measured
inactive	–	inactive	Cn1c(=O)ccn([C@@H]2O[C@H](COP(=O)(O)CP(=O)(O)O)[C@@H](O)[C@H]2O)c1=O	–
Active	inactive	Active	O=c1[nH]c(=O)n([C@@H]2O[C@H](COP(=O)(O)C(F)(F)P(=O)(O)O)[C@@H](O)[C@H]2O)cc1F	–
Active	inactive	–	O=c1[nH]c(=O)n([C@@H]2O[C@H](COP(=O)(O)C(Cl)(Cl)P(=O)(O)O)[C@@H](O)[C@H]2O)cc1F	–
inactive	–	inactive	O=c1[nH]c(=O)n([C@@H]2O[C@H](COP(=O)(O)CP(=O)(O)O)[C@@H](O)[C@H]2O)cc1-c1ccccc1	–
Active	–	–	O=c1[nH]c(=O)n([C@@H]2O[C@H](COP(=O)(O)CP(=O)(O)O)[C@@H](O)[C@H]2O)cc1F	–
inactive	–	24%	CC(C)c1cn([C@@H]2O[C@H](COP(=O)(O)CP(=O)(O)O)[C@@H](O)[C@H]2O)c(=O)[nH]c1=O	–
